Test results from ChEMBL document CHEMBL1139049, “Highly potent 3-pyrroline mechanism-based inhibitors of bovine plasma amine oxidase and mass spectrometric confirmation of cofactor derivatization” (Bioorg Med Chem, 2007).
The source made the active and inactive calls. No cut-off for these calls is given here.

Tests used:
[1] = (§1) Inhibition of BPAO after 20 mins by benzylamine assay; set-up: species or system Bos taurus
How it was run: (§2)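 Bovine plasma amine oxidase (~1 μM) preincubated with varying inhibitor concentrations at 30 °C in 50 mM sodium phosphate, pH 7.2. Aliquots taken over time were assayed for residual activity by the benzylamine assay, with benzaldehyde formation followed at 250 nm. The value is the concentration giving 50% inactivation at a fixed 20 min.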

[2] = organism: Bos taurus; assay: Ratio of kinact to Ki for BPAO
How it was run: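 Inactivation of ~1 μM BPAO by varying inhibitor concentrations, at 30 °C in 50 mM sodium phosphate, pH 7.2. Residual activity in time aliquots was read by benzylamine oxidation (benzaldehyde, 250 nm). Log activity versus time gave pseudo-first-order rates, and kinact and Ki were obtained from Kitz–Wilson plots.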

[3] = organism: Bos taurus; assay: Inhibition of BPAO assessed as redox cycling activity by NBT assay
How it was run: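 BPAO was inactivated by preincubation with inhibitor in 50 mM sodium phosphate, pH 7.2. The inactivated preparations were then tested for TPQ cofactor redox cycling by the standard sodium glycinate nitroblue tetrazolium staining assay.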

[4] = organism: Bos taurus; assay: as §1; how it was run: as §2

| SMILES | IC50 [1] [µM] | Ratio [2] [mM⁻¹ min⁻¹] | Activity [3] | Kinact [4] [min⁻¹] | Ki [1] [µM] |
| --- | --- | --- | --- | --- | --- |
| C[n+]1cccc(C2=CCNC2)c1 | 500 |  |  |  |  |
| Fc1c(F)c(F)c(C2=CCNC2)c(F)c1F | 6.1 | 6 | Active |  |  |
| C1=C(c2nccc3ccccc23)CNC1 | 0.86 | 40 | Active |  |  |
| C1=C(c2cccnc2)CNC1 | 1.5 | 24 |  |  |  |

More lines, now with the values ahead:

| IC50 [1] [µM] | Ratio [2] [mM⁻¹ min⁻¹] | Activity [3] | Kinact [4] [min⁻¹] | Ki [1] [µM] | SMILES |
| --- | --- | --- | --- | --- | --- |
| 0.75 | 65 |  |  |  | C1=C(c2ccccn2)CNC1 |
| > 1000 |  |  |  |  | C[n+]1ccc(C2=CCNC2)cc1 |
| 2.7 | 13 |  |  |  | C1=C(c2ccc3ccccc3n2)CNC1 |
| 50 | 1.2 | Active | 0.091 | 76 | C1=C(c2ccncc2)CNC1 |
